Hits are enriched below; roughly 1.7% of the tested compounds scored in any of these assays.
DNMT1 inh: DNMT1 (human) enzyme inhibition; P26358; DNMT1 molecular beacon, Hinp1I cleavage, fluorescence; inhibition (reported as % activation of signal), % at 10 µM; 360,000 compounds, 0.83% hits; AID 588458; in the data active = inhibition above about 50%
STEP inh: blocks human striatal-enriched tyrosine phosphatase; 360,000 compounds, 0.25% hits; inhibition, % at 20 µM; P54829; AID 588621; recombinant STEP, OMFP fluorogenic substrate, fluorescence;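 active = inhibition at 20 µM, scaled per plate between control wells, above about 37%, limit read from the data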;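 also: 0% = DMSO with enzyme and substrate and 100% = substrate only without enzyme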
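Material: STEP (striatal-enriched tyrosine phosphatase) enzyme, cell-free; Compound dosing: 20 µM single dose in 1% DMSO; Technique: fluorescence read at 480 nm ex / 540 nm em; Times: reaction 20 min, ambient temperature; Medium: 50 mM Bis-Tris pH 6.0 with 2.5 mM DTT and 0.005% Tween 20; Also added: OMFP at 25 µM.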
Scp-1 inhibitor: blocks human Scp-1 phosphatase activity | 340,000 compounds, 0.88% hits | Recombinant Scp1, phosphopeptide, malachite green phosphate absorbance | inhibition, % at 20 µM;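 active = inhibition above about 50% at 20 µM, limit read from the data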;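 also: plate controls were DMSO wells with enzyme for no effect and wells lacking enzyme for full effect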
Target sequence (Q9GZU7 76-261 limits assumed): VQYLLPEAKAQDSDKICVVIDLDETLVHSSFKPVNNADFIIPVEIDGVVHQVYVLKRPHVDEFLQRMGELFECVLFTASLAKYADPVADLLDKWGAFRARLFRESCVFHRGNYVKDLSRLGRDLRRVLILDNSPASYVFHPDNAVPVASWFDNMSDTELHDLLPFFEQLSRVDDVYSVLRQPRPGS
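Material: truncated SCP-1 phosphatase (76-261aa) / Buffer or medium: 50 mM Tris acetate pH 5.5, 0.005% Tween-20, 10 mM MgCl2 / Compound dosing: one concentration, 20 µM, with 1.0% DMSO / Incubation: 45 min room-temperature reaction, 5 min colour, 30 min stabiliser / Detection: colorimetric free-phosphate detection, absorbance 630 nm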
SUMO1 PPI mod: modulators of human SUMO1-mediated protein-protein interactions | 360,000 compounds, 0.33% hits | AID 602429 | P63165 | SUMO1 binding to a labelled peptide, TR-FRET, 1 h | inhibition, % at 20 µM; in the data active = inhibition above about 37%
Target sequence (P63165 whole entry, looked up): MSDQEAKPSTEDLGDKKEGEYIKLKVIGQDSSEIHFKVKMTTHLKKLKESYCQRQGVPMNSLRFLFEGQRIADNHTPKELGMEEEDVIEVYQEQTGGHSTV
LMPTP block: LMPTP (human) inhibition; P24666; recombinant LMPTP-A, OMFP fluorogenic substrate, fluorescence intensity; inhibition, % at 20 µM; 360,000 compounds, 0.22% hits;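 active = compounds that cut the enzyme signal by at least half of the control window in the single-dose screen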;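 also: plate controls were DMSO wells with enzyme plus substrate for no effect and substrate without enzyme for full effect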
Target sequence (P24666 whole entry, looked up): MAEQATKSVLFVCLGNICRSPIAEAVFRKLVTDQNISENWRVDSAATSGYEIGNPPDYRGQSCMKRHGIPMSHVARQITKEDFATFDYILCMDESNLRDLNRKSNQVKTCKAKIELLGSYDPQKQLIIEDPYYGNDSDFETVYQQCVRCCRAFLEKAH
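Test system – LMPTP-A phosphatase enzyme · Quantity – 0.625 nM LMPTP-A final · Reagent – OMFP substrate, 400 µM final · Dosing – one test concentration per compound, 20 µM, with 3% DMSO overall · Timing – 50 min enzyme reaction at room temperature, protected from light · Detection – fluorescence intensity · Controls – substrate-only low control, DMSO enzyme-plus-substrate high control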
Scp1 confirm: Scp-1 (human) inhibition, single-dose confirmed | 2,500 compounds, 61% hits | inhibition, % at 20 µM | shares compounds with Scp-1 inhibitor | recombinant SCP-1 catalytic domain, phosphate release, malachite green absorbance;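 also: plate controls were DMSO with enzyme for no effect and buffer wells lacking enzyme for full effect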
MG interference: interferes with malachite green readout, flagging false Scp-1 hits. shares compounds with Scp-1 inhibitor. Colorimetric interference counterscreen, malachite green absorbance 630 nm. apparent inhibition (interference), % at 20 µM. 2,500 tested, under 10 active. AID 540313;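 also: compounds added after enzyme reaction finished so only phosphate colour detection is probed; plate controls were DMSO wells with completed Scp-1 reaction for no effect and substrate wells lacking enzyme for full effect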
Scp-1 Tm shift: Scp-1 (human) binding by thermal shift; shares compounds with Scp-1 inhibitor; Recombinant SCP1, Sypro Orange thermal shift Tm; thermal shift relative to vanadate control, % at 40 µM; 1,500 compounds, 25% hits;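 active = substances whose mean melting-temperature shift, as a percentage of the reference inhibitor's shift, reaches about 5.3%, limit read from the data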;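 also: 0% = Tm of DMSO wells and 100% = Tm with sodium orthovanadate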
DNMT1 confirm: confirmation of human DNMT1 inhibitors; inhibition, % at 10 µM; 2,300 compounds, 8% hits; shares compounds with DNMT1 inh; AID 602385; DNMT1 molecular beacon HinP1I cleavage, fluorescence;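 active = average inhibition of at least 30% in the single-concentration confirmation test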
Beacon interf: counter-screen for DNMT1 inhibitors: spectral interference; shares compounds with DNMT1 inh; DNMT1 molecular beacon spectral interference counterscreen, fluorescence 485/520; activation (fluorescence interference), % at 10 µM; 2,300 compounds, 1% hits;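 active = activation of at least 30% at 10 µM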;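 also: DNMT1 catalytic domain with a HinP1I cleavage step and a FAM/dabcyl DNA beacon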
The depositor's hits bear a star.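 The calls were made as follows, unless noted: active = inhibition of at least 30% at 20 µM; inactive = the rest.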

What do the screens show for `O=C(CSc1nccc(=O)[nH]1)N1N=C2/C(=C/c3ccco3)CCCC2C1c1ccco1` (configuration not stated)?
DNMT1 inh: 76*; STEP inh: 1; Scp-1 inhibitor: 60*; SUMO1 PPI mod: 12; LMPTP block: 6; Scp1 confirm: 65*; MG interference: -13; Scp-1 Tm shift: -7; DNMT1 confirm: 10; Beacon interf: 3

What do the screens show for `CC(=O)c1c(C)[nH]c(C(=O)COC(=O)c2ccc3c(=O)n4c(nc3c2)CCC4)c1C`?
DNMT1 inh: -8; STEP inh: 2; Scp-1 inhibitor: -1; SUMO1 PPI mod: 28; LMPTP block: 0

Results for COc1cc(/C=N/NC(=O)CC2C(=O)NN=C2C)ccc1O (configuration not stated) ?
DNMT1 inh: -4; STEP inh: 0; Scp-1 inhibitor: -16; SUMO1 PPI mod: -2; LMPTP block: -3; Scp1 confirm: -19; MG interference: -18

How did O=C1NC(=Nc2ccc3ccccc3c2)S/C1=C/c1ccco1 do in these assays?
DNMT1 inh: 67*; STEP inh: 0; Scp-1 inhibitor: 18; SUMO1 PPI mod: 3; LMPTP block: 26; DNMT1 confirm: 3; Beacon interf: -2

Results for Cc1ccc(N=Nc2ccc(O)c(/C=N\NC(=O)c3ccc(N)cc3)c2)cc1C ?
DNMT1 inh: 81*; STEP inh: 38; Scp-1 inhibitor: 95*; SUMO1 PPI mod: 2; LMPTP block: 41; Scp1 confirm: 74*; MG interference: -11; Scp-1 Tm shift: -1; DNMT1 confirm: 1; Beacon interf: 1

Results for O=C(/C=C/c1ccc(Cl)cc1)NC(=S)Nc1ccccc1C(=O)O ?
DNMT1 inh: 5; STEP inh: 6; Scp-1 inhibitor: 58*; SUMO1 PPI mod: -2; LMPTP block: 3; Scp1 confirm: 67*; MG interference: -13; Scp-1 Tm shift: 7.8*

What do the screens show for `Cc1ccc2nc(NC(=O)CN3C(=O)NC4(CCCC4)C3=O)sc2c1`?
DNMT1 inh: 1; STEP inh: 0; Scp-1 inhibitor: -8; SUMO1 PPI mod: 0; LMPTP block: 1

Results for CS(=O)(=O)c1ccc(-c2sc3ccccc3c2C(=O)N2CCN(c3ccc(F)cc3)CC2)cc1 ?
DNMT1 inh: 60*; STEP inh: -3; Scp-1 inhibitor: 68*; SUMO1 PPI mod: -1; LMPTP block: 6; Scp1 confirm: 63*; MG interference: -10; Scp-1 Tm shift: 4; DNMT1 confirm: 10; Beacon interf: 1

How did CCCCCCNC(=O)c1cc(-c2ccco2)nc2ccccc12 do in these assays?
DNMT1 inh: 106*; STEP inh: 10; Scp-1 inhibitor: 71*; SUMO1 PPI mod: -8; LMPTP block: 6; Scp1 confirm: 67*; MG interference: -14; Scp-1 Tm shift: 2; DNMT1 confirm: 9; Beacon interf: 7

How did N=C1/C(=C/c2ccc(Br)o2)C(=O)N=C2SC(CC(=O)N3CCCC3)=NN12 do in these assays?
DNMT1 inh: 66*; STEP inh: 9; Scp-1 inhibitor: 88*; SUMO1 PPI mod: 57*; LMPTP block: 9; Scp1 confirm: 58*; MG interference: -10; Scp-1 Tm shift: 8.1*; DNMT1 confirm: 20; Beacon interf: 1

How did COCCn1c(=O)[nH]c(=O)c2c1nc(-c1ccc(-c3ccc(Cl)cc3[N+](=O)[O-])o1)n2Cc1ccccc1 do in these assays?
DNMT1 inh: -41; STEP inh: 1; Scp-1 inhibitor: -7; SUMO1 PPI mod: -3; LMPTP block: 4

Results for CCc1ccc(CNCCNC(=O)c2ccco2)cc1 ?
DNMT1 inh: 3; STEP inh: 3; Scp-1 inhibitor: -15; SUMO1 PPI mod: -17; LMPTP block: 6

What do the screens show for `O=C(O)c1cc(S(=O)(=O)N2CCCCC2)ccc1N1CCCC1`?
DNMT1 inh: 2; STEP inh: -4; Scp-1 inhibitor: -3; SUMO1 PPI mod: 3; LMPTP block: -2

How did Cc1ccccc1OCCSc1nc2ccccc2n1CCC(=O)O do in these assays?
DNMT1 inh: 5; STEP inh: 2; Scp-1 inhibitor: 4; SUMO1 PPI mod: 10; LMPTP block: 1

Results for COc1cccc(=O)c2c(C)n(-c3ccc(C(=O)O)cc3)c(C)c12 ?
DNMT1 inh: 63*; STEP inh: 18; Scp-1 inhibitor: 60*; SUMO1 PPI mod: 24; LMPTP block: 3; Scp1 confirm: 29; MG interference: -16; DNMT1 confirm: 3; Beacon interf: -3

How did CC(=O)Nc1ccc(S(=O)(=O)N(C#N)c2nc(N(C)C)nc(N(C)C)n2)cc1 do in these assays?
DNMT1 inh: 3; STEP inh: -3; Scp-1 inhibitor: -10; SUMO1 PPI mod: 4; LMPTP block: -2

How did O=C1CC(C(=O)N2CCCc3ccccc32)CN1c1ccc(Cl)cc1 (configuration not stated) do in these assays?
DNMT1 inh: -1; STEP inh: 0; Scp-1 inhibitor: -1; SUMO1 PPI mod: -1; LMPTP block: -1

What do the screens show for `O=C(Cc1c(F)cccc1Cl)Nc1ccc(S(=O)(=O)Nc2nccs2)cc1`?
DNMT1 inh: 0; STEP inh: 1; Scp-1 inhibitor: -5; SUMO1 PPI mod: 2; LMPTP block: 0

How did O=c1c2c(nc3nc(Cc4ccccc4)[nH]n13)CCC2 do in these assays?
DNMT1 inh: 61*; STEP inh: -4; Scp-1 inhibitor: -6; SUMO1 PPI mod: -1; LMPTP block: 0; DNMT1 confirm: 2; Beacon interf: 3

How did CCOC(=O)N1CCN(C(=O)C[C@@H]2C[C@@]3(C(=O)OC)CCCCC=C3N(Cc3ccc(Cl)cc3Cl)C2=O)CC1 do in these assays?
SUMO1 PPI mod: 4; LMPTP block: 1

Results for NC(=O)COc1ccc2oc(-c3ccccc3)cc(=O)c2c1 ?
DNMT1 inh: 7; STEP inh: -5; Scp-1 inhibitor: -7; SUMO1 PPI mod: -3; LMPTP block: 4

High-throughput results: PubChem BioAssay, Sanford-Burnham Center for Chemical Genomics
